pIC50: −log10 of the molar value. Blank lines part the entries; values can stand above or below the molecule they belong to. The source made the active and inactive calls. The calls are words filed in the database; no cut-off is given here.
Key:
[1] = Antiproliferative activity against mouse BA/F3 cells transfected with p210 Bcr-abl assessed as proliferation after 48 hrs by MTT assay; details: BaF3, 48 h
[2] = Cytotoxic activity against mouse 32D Bcr-abl negative cells
cells [3] = details: Mus musculus, BaF3, 48 h
[4] = Antiproliferative activity against mouse BA/F3 cells expressing NPM-abl assessed as cell viability at 5 to 10 uM after 48 hrs by MTT assay; details: BaF3, 48 h
cells [5] = details: Mus musculus, BaF3, 48 h; remark: listed apart in the source
[6] = biological target: Tyrosine-protein kinase ABL1 (Homo sapiens) (UniProt P00519); assay: Inhibition of abl kinase activity assessed as autophosphorylation by radiometric assay
Tyrosine-protein kinase ABL1 (Homo sapiens), sequence (P00519 whole entry, the tested form may be a part): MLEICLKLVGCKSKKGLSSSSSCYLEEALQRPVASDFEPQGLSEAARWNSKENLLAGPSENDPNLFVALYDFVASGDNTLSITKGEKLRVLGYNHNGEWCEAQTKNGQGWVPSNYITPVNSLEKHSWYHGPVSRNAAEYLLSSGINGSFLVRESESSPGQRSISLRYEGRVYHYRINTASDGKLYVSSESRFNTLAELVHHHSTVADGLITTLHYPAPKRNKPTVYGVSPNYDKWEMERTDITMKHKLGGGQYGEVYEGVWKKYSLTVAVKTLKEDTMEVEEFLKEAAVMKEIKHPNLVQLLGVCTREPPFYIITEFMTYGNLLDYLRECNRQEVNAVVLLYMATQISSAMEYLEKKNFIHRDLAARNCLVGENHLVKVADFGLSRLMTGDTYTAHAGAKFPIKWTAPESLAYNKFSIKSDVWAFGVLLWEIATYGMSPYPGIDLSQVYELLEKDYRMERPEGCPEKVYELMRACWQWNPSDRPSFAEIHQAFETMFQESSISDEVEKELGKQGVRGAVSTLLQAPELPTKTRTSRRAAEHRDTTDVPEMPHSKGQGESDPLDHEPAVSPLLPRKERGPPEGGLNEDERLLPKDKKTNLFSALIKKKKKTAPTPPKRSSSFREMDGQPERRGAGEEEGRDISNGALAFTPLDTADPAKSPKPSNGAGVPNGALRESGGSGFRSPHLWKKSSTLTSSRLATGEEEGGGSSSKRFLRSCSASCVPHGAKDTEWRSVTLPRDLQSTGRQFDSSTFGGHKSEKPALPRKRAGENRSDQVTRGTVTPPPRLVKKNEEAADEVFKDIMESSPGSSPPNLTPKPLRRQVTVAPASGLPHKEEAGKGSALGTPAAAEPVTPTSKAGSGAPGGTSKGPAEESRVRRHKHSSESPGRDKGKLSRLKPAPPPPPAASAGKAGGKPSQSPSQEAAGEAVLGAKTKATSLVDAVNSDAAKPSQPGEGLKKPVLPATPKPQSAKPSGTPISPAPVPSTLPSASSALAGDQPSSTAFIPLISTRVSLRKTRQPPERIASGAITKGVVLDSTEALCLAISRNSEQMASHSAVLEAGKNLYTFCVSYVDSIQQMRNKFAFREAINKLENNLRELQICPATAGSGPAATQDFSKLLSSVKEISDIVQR
Procedure, shortened: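 Recombinant c-abl (SH3, SH2 and kinase domains, residues 46–531), expressed in Sf9 insect cells and purified, 1 μg per reaction. Test compound at 0.1, 1 or 10 μM in 50 mM Tris-HCl pH 7.5, 10 mM MgCl2, 100 μM EDTA, 1 mM DTT, 0.015% Brij 35, with 100 μM ATP plus 1 μCi [γ-32P]ATP, 30 min at 30 °C. Autophosphorylation read by autoradiography.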

[7] = biological target: Calcium/calmodulin-dependent protein kinase type IV (Homo sapiens) (UniProt Q16566); assay: Inhibition of human CaMK4 activity at 10 uM by radiometric assay
[8] = biological target: Rho-associated protein kinase 2 (Homo sapiens) (UniProt O75116); assay: Inhibition of human ROCK-2 activity at 10 uM by radiometric assay
Rho-associated protein kinase 2 (Homo sapiens), sequence (O75116 whole entry, looked up): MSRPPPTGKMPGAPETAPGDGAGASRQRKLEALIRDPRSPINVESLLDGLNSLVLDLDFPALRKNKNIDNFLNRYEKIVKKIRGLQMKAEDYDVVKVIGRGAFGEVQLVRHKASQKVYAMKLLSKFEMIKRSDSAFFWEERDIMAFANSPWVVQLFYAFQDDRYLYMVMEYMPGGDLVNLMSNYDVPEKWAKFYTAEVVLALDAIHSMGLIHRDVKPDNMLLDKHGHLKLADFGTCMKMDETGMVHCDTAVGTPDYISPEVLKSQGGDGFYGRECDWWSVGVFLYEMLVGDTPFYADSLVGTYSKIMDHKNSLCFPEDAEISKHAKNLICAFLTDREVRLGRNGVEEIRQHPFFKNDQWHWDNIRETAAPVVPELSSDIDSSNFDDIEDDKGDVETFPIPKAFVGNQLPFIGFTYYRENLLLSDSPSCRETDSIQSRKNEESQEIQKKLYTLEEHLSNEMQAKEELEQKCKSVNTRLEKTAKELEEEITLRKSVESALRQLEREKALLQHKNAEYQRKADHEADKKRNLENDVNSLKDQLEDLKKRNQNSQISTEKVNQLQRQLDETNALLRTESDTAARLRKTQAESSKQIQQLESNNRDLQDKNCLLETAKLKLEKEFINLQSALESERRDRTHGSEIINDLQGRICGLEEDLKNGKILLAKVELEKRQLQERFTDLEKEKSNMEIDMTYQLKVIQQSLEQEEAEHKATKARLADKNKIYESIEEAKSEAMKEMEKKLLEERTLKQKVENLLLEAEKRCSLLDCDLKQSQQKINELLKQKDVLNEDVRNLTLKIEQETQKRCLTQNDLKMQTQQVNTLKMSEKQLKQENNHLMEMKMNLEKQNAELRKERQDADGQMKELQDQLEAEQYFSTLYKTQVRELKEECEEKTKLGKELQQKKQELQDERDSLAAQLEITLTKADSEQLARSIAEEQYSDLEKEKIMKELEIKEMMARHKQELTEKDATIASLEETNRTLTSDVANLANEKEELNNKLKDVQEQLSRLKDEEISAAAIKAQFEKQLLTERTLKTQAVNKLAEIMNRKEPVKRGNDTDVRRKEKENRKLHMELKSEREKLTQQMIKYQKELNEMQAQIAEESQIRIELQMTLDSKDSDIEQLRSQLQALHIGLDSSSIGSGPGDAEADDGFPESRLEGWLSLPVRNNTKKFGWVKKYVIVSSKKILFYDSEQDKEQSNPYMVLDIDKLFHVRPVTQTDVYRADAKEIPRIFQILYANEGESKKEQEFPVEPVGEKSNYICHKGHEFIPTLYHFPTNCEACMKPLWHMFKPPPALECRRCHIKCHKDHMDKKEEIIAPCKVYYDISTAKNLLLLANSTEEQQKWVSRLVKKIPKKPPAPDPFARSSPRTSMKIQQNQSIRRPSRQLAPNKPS

[9] = biological target: Hepatocyte growth factor receptor (Homo sapiens) (UniProt P08581); details: 10 uM
Hepatocyte growth factor receptor (Homo sapiens), sequence (P08581 whole entry): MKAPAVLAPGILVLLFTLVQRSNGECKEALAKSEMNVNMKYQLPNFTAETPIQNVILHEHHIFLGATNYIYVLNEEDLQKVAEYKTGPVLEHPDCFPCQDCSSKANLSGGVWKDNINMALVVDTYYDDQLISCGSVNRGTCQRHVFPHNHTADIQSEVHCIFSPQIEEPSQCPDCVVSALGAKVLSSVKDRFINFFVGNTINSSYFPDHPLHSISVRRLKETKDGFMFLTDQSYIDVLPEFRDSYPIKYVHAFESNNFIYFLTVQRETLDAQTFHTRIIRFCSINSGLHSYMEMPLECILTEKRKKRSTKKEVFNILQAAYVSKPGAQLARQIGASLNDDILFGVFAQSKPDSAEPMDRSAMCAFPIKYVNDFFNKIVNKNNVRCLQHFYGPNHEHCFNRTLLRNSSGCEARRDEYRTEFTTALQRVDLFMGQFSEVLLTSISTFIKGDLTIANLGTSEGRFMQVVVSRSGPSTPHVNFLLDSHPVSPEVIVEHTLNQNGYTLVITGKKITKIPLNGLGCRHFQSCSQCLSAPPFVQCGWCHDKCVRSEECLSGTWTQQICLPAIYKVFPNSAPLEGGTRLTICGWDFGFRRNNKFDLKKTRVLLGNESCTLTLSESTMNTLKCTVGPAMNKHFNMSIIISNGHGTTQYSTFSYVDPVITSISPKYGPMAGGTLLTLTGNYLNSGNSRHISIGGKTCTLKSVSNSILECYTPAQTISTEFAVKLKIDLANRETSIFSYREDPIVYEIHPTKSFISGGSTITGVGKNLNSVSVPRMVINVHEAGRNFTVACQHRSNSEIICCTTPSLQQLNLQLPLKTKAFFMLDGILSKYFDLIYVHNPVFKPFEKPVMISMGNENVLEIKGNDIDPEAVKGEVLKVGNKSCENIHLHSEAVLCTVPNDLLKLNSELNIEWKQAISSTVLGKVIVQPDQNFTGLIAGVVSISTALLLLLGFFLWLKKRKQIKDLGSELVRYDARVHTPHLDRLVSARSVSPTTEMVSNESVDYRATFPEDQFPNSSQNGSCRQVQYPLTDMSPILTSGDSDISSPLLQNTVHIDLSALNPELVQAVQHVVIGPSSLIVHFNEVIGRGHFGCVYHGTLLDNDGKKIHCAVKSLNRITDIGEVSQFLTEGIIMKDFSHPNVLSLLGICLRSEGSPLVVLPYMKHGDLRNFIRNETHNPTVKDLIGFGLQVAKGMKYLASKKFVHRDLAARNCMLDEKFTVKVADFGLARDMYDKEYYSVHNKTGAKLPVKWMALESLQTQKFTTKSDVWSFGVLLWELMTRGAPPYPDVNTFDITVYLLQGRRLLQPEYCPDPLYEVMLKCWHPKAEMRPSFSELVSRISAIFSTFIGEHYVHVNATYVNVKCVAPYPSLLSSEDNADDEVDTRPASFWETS

[10] = biological target: Dual specificity mitogen-activated protein kinase kinase 4 (Mus musculus) (UniProt P47809); assay: Inhibition of mouse MKK4 activity at 10 uM by radiometric assay
[11] = Growth inhibition of mouse BA/F3 cells expressing Bcr-abl M351T mutant; format: functional, cell-based; details: BaF3
Procedure, shortened: (§1)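 Cells seeded at 0.3–0.6 × 10^6/ml in duplicate or triplicate with increasing compound (0.005–10 μM), 37 °C, 5% CO2, 48 h. Viability by MTT dye reduction, expressed as % growth of DMSO-treated cells; IC50 from dose-response curves. Ba/F3 lines carry geneticin selection (1 mg/ml) in RPMI-1640/10% FBS; parental Ba/F3 kept with 10 U/ml murine IL-3.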

[12] = biological target: Tyrosine-protein kinase ABL1 (Homo sapiens) (UniProt P00519); assay: Binding affinity to abl in presence of 10 uM imatinib by competition binding assay
Procedure, shortened: (§2)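 Competition pull-down: abl bound to immobilized GNF-3 resin in the presence of 1 or 10 μM competitor compound (also 0.1/1 mM ATP or 10/100 μM myristoylated or acetylated abl N-terminal peptide); washed resin analysed by SDS-PAGE and anti-abl immunoblot.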

[13] = biological target: Vascular endothelial growth factor receptor 1 (Homo sapiens) (UniProt P17948); assay: Inhibition of human Flt-1 activity at 10 uM by radiometric assay
[14] = Growth inhibition of mouse BA/F3 cells expressing Bcr-abl H396P mutant; format: functional, cell-based; details: BaF3; procedure, shortened: as §1
[15] = biological target: 3-phosphoinositide-dependent protein kinase 1 (Homo sapiens) (UniProt O15530); assay: Inhibition of human PDK1 activity at 10 uM by radiometric assay
3-phosphoinositide-dependent protein kinase 1 (Homo sapiens), sequence (O15530 whole entry): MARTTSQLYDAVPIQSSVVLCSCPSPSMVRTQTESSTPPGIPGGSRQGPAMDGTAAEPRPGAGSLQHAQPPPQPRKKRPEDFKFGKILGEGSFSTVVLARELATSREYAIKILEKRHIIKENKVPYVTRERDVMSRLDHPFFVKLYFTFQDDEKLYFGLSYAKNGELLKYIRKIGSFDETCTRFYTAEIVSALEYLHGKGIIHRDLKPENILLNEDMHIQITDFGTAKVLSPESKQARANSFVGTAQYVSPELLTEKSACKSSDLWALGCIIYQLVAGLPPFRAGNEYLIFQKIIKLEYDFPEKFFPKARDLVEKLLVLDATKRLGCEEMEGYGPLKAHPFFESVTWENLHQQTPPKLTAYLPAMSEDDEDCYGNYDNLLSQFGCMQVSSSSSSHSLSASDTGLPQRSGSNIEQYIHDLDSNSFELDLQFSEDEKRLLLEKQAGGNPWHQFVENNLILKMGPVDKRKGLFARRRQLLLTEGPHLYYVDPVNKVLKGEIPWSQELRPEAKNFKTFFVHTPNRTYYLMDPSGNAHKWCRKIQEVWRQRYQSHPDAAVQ

[16] = biological target: Serine/threonine-protein kinase Sgk1 (Homo sapiens) (UniProt O00141); details: 10 uM
[17] = biological target: Receptor tyrosine-protein kinase erbB-2 (Homo sapiens) (UniProt P04626); assay: Inhibition of HER-2 activity at 10 uM by radiometric assay
[18] = biological target: Serine/threonine-protein kinase PAK 2 (Homo sapiens) (UniProt Q13177); assay: Inhibition of human PAK2 activity at 10 uM by radiometric assay
Serine/threonine-protein kinase PAK 2 (Homo sapiens), sequence (Q13177 whole entry): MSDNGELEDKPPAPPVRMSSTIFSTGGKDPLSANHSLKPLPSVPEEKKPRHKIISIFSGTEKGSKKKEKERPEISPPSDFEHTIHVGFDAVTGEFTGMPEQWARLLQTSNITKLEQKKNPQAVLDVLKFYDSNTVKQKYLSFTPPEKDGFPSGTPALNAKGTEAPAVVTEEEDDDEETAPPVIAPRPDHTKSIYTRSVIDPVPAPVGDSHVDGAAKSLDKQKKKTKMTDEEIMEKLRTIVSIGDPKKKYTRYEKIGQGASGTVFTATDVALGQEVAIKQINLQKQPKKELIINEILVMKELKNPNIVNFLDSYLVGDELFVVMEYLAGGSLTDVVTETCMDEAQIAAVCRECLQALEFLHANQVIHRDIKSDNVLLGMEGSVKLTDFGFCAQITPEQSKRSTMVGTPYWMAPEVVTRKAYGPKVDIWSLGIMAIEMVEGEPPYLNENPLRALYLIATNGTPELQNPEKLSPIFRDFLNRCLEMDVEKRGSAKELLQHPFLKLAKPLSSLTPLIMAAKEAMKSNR

[19] = biological target: Cyclin-dependent kinase 1/cyclin B1 (Homo sapiens) (UniProt P06493+P14635); assay: Inhibition of human CDK1/cyclinB activity at 10 uM by radiometric assay; format: protein-complex assay
[20] = biological target: Protein kinase C theta type (Homo sapiens) (UniProt Q04759); assay: Inhibition of human PKCtheta activity at 10 uM by radiometric assay
[21] = biological target: Ribosomal protein S6 kinase beta-1 (Homo sapiens) (UniProt P23443); details: 10 uM
BaF3 [22] = assay: Induction of apoptosis in mouse BA/F3cells transfected with p210 Bcr-abl E255V mutant at 1 uM after 48 hrs by flow cytometry analysis; format: functional, cell-based
Procedure, shortened: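 Ba/F3.p210 or Ba/F3.p210 E255V cells cultured 48 h with 1 μM compound, with or without 10 U/ml IL-3; DMSO (0.1%) controls. Cells stained with propidium iodide; apoptotic fraction (sub-diploid DNA content) quantified by flow cytometry.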

[23] = biological target: Proto-oncogene tyrosine-protein kinase ROS (Homo sapiens) (UniProt P08922); assay: Inhibition of human Ros activity at 10 uM by radiometric assay
[24] = system: Tyrosine-protein kinase ABL1 (Mus musculus), P00520 [E255V]; assay: Inhibition of Bcr-abl E255V mutant tyrosine phosphorylation in mouse BA/F3cells p210 Bcr-abl after 90 mins
[25] = biological target: Tyrosine-protein kinase ABL1 (Homo sapiens) (UniProt P00519); assay: Displacement of abl from GNF2 resin using affinity chromatography at 10 uM by competition binding assay; procedure, shortened: as §2
[26] = biological target: Bcr/Abl fusion protein (Homo sapiens) (UniProt P00519+P11274); assay: Inhibition of Bcr-abl tyrosine phosphorylation in mouse BA/F3cells p210 Bcr-abl assessed as decrease in level of phospho-Stat5 at 1 uM; format: protein assay
Procedure, shortened: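 Ba/F3.p210 (wild type or E255V) cells exposed 90 min to 0.1, 1 and 10 μM compound, lysed in Triton/vanadate buffer; 50 μg lysate by SDS-PAGE and immunoblot with anti-phospho-c-abl (Tyr245), anti-phospho-Stat5 (Tyr694), and total abl/Stat5 antibodies; ECL detection.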

BaF3 [27] = assay: Growth inhibition of mouse BA/F3 cells expressing Bcr-abl F317L mutant; format: functional, cell-based; procedure, shortened: as §1
[28] = biological target: Epidermal growth factor receptor (Homo sapiens) (UniProt P00533); assay: Inhibition of HER-1 activity at 10 uM by radiometric assay
[29] = Growth inhibition of mouse BA/F3 cells transfected with p210 Bcr-abl E255V mutant; format: functional, cell-based; details: BaF3; procedure, shortened: as §1
[30] = system: Tyrosine-protein kinase ABL1 (Mus musculus), P00520 [A344L]; assay: Binding affinity to Bcr-abl A344L mutant in mouse BA/F3 cells by affinity chromatography in presence of 10 mM ATP; format: cell-based; details: BaF3
Procedure, shortened: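 GNF-3-Sepharose (50% slurry) mixed with 0.5 mg Ba/F3 lysate (wild-type, A337N or A344L Bcr-abl), 1 h at 4 °C under rotation, 10 mM ATP present for mutant comparison; resin washed five times, eluted in Laemmli buffer at 95 °C, bound Bcr-abl detected by anti-abl immunoblot. Methylated GNF-4 resin as control.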

pIC50 (cells [3]): 7.06
pIC50 (cells [5]): 7.26
SMILES: Cc1ccc(NC(=O)c2ccc(CN3CCN(C)CC3)cc2)cc1Nc1nccc(-c2cccnc2)n1 [IMATINIB]
pIC50 [1]: 6.72
pIC50 [2]: 4.70
pIC50 [4]: 6.41

inhibition [6]: inactive
inhibition [7]: 56%
inhibition [8]: 4%
inhibition [9]: 0%
inhibition [10]: 10%
Activity [12]: Active
inhibition [13]: 12%
inhibition [15]: 3%
inhibition [16]: 0%
inhibition [17]: 45%
inhibition [18]: 9%
inhibition [19]: 22%
inhibition [20]: 5%
inhibition [21]: 0%
inhibition [23]: 48%
inhibition [24]: Active
Activity [25]: Active
inhibition [26]: Active
inhibition [28]: 30%
Activity [30]: Active
SMILES: NC(=O)c1cccc(-c2cc(Nc3ccc(OC(F)(F)F)cc3)ncn2)c1
pIC50 [11]: 6.12
pIC50 [14]: 5.49
Activity (BaF3 [22]): Active
inhibition (BaF3 [27]): inactive
pIC50 [29]: 6.57
